{"source": "ChEMBL document CHEMBL1152488", "about": "“Synthesis and evaluation of pyrido[1,2-a]pyrimidines as inhibitors of nitric oxide synthases” (Eur J Med Chem, 2009)", "data": [{"target": "Nitric oxide synthase, inducible (Homo sapiens) (UniProt P35228)", "sequence (P35228 whole entry)": "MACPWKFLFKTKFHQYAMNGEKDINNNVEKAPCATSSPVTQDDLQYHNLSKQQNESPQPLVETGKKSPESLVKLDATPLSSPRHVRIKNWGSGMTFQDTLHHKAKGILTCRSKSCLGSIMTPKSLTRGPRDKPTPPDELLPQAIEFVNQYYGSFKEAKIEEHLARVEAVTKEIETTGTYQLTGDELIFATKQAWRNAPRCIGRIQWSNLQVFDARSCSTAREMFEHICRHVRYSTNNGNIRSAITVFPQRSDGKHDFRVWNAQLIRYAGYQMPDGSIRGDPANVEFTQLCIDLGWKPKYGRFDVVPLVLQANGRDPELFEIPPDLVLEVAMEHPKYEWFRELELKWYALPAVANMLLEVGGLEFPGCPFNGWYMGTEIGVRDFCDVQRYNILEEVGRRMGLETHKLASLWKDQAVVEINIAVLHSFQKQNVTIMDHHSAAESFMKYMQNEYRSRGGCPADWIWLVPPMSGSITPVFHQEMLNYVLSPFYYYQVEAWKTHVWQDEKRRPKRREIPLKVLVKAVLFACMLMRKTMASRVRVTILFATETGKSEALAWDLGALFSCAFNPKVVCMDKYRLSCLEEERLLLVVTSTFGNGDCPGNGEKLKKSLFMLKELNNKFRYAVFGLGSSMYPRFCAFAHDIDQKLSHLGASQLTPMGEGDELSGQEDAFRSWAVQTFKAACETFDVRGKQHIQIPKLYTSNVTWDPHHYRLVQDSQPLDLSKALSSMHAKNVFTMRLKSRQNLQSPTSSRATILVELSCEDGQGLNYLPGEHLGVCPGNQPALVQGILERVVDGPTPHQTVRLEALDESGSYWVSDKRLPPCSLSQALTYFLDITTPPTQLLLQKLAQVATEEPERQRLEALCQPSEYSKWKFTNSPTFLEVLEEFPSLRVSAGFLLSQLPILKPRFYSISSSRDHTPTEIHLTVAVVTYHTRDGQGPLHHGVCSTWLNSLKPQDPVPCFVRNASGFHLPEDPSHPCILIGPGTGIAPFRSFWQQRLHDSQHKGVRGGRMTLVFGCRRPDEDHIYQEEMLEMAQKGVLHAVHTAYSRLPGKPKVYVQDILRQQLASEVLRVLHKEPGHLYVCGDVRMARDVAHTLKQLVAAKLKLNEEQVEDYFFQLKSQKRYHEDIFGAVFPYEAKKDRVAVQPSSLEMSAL", "assay": "Inhibition of human iNOS expressed in insect Sf9 cells assessed as residual activity at 100 uM by Griess assay relative to control", "conditions": "not given", "how_it_was_run": "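Human iNOS made in Sf9 cells, incubated at 37 °C for 20 min in 50 mM triethanolamine pH 7.5 with 1 mM Mg2+, FAD/FMN 5 µM each, 0.5 mM NADPH, 10 µM H4B, CaM and 1 mM L-arginine. Compound 100 µM final. NADPH cleared with lactate dehydrogenase/pyruvate before Griess reaction (543 nm). Residual activity relative to 1% DMSO control; mean of 5 experiments.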", "units": {"Activity": "%"}, "values": [{"smiles": "COc1ccc2cc(C(=O)C3CN=C4C=C(C)C=C(C)N4C3)ccc2c1", "note": "(configuration not stated)", "Activity": 95}, {"smiles": "Cc1ccnc(N)c1", "Activity": 29}, {"smiles": "COc1ccc2cc(C(=O)C3CN=C4C=CC=C(C)N4C3)ccc2c1", "note": "(configuration not stated)", "Activity": 80}, {"smiles": "CC1=CC2=NCC(C(=O)c3ccc(-c4ccc(O)cc4)cc3)CN2C=C1", "note": "(configuration not stated)", "Activity": 96}, {"smiles": "CC1=CC2=NCC(C(=O)c3ccc(-c4ccc(F)cc4)cc3)CN2C=C1", "note": "(configuration not stated)", "Activity": 85}, {"smiles": "Cc1cccc(N)n1", "Activity": 47}]}, {"target": "T1, Nitric oxide synthase 3 (Homo sapiens) (UniProt P29474)", "T1 sequence (whole entry)": "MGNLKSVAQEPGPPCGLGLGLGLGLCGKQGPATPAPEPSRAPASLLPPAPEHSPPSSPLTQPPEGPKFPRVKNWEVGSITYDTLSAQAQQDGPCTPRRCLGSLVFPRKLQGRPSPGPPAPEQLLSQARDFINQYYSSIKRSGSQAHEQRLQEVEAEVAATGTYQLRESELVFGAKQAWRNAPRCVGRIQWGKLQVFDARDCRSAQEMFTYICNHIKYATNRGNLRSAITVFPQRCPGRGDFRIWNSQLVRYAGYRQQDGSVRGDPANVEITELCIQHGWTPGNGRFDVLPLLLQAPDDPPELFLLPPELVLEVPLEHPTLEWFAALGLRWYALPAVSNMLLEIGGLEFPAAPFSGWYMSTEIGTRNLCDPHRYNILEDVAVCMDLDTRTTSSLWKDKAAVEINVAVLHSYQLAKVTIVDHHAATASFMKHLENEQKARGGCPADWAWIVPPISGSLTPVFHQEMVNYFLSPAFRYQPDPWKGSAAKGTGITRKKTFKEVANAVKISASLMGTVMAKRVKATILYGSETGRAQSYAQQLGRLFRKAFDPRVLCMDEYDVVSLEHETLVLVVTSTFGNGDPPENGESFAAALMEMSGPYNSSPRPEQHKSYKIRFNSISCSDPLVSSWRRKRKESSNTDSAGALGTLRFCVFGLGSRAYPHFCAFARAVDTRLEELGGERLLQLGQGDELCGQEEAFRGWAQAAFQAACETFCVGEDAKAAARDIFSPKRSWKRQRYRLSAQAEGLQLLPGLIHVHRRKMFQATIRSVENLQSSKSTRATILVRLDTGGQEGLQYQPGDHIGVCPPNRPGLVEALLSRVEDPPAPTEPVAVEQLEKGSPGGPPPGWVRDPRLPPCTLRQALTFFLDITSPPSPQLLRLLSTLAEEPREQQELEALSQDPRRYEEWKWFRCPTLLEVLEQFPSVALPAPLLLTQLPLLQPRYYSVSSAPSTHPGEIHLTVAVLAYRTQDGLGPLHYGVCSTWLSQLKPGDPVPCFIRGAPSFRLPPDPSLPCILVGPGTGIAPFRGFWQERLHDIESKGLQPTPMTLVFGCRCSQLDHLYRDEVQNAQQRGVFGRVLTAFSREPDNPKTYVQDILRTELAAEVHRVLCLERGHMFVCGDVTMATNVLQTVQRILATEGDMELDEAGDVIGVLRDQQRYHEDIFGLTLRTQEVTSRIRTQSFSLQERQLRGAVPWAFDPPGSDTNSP", "assay": "Inhibition of human eNOS assessed as residual activity at 100 uM by Griess assay relative to control", "conditions": "not given", "how_it_was_run": "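Human eNOS expressed in Pichia pastoris. Incubated 20 min at 37 °C in triethanolamine pH 7.5 with 0.5 mM Ca2+, CaM, H4B 10 µM, FAD/FMN 5 µM, NADPH 0.5 mM, L-arginine 1 mM and compound at 100 µM final. Nitrite read by Griess (543 nm) after LDH/pyruvate NADPH removal; % of 1% DMSO control from 5 experiments.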", "units": {"Activity": "%"}, "values": [{"smiles": "COc1ccc2cc(C(=O)C3CN=C4C=C(C)C=C(C)N4C3)ccc2c1", "note": "(configuration not stated)", "Activity": 121}, {"smiles": "Cc1ccnc(N)c1", "Activity": 50}, {"smiles": "COc1ccc2cc(C(=O)C3CN=C4C=CC=C(C)N4C3)ccc2c1", "note": "(configuration not stated)", "Activity": 6}, {"smiles": "CC1=CC2=NCC(C(=O)c3ccc(-c4ccc(O)cc4)cc3)CN2C=C1", "note": "(configuration not stated)", "Activity": 86}, {"smiles": "CC1=CC2=NCC(C(=O)c3ccc(-c4ccc(F)cc4)cc3)CN2C=C1", "note": "(configuration not stated)", "Activity": 46}, {"smiles": "Cc1cccc(N)n1", "Activity": 83}]}, {"target": "T2, Nitric oxide synthase 3 (Bos taurus) (UniProt P29473)", "T2 sequence (whole entry)": "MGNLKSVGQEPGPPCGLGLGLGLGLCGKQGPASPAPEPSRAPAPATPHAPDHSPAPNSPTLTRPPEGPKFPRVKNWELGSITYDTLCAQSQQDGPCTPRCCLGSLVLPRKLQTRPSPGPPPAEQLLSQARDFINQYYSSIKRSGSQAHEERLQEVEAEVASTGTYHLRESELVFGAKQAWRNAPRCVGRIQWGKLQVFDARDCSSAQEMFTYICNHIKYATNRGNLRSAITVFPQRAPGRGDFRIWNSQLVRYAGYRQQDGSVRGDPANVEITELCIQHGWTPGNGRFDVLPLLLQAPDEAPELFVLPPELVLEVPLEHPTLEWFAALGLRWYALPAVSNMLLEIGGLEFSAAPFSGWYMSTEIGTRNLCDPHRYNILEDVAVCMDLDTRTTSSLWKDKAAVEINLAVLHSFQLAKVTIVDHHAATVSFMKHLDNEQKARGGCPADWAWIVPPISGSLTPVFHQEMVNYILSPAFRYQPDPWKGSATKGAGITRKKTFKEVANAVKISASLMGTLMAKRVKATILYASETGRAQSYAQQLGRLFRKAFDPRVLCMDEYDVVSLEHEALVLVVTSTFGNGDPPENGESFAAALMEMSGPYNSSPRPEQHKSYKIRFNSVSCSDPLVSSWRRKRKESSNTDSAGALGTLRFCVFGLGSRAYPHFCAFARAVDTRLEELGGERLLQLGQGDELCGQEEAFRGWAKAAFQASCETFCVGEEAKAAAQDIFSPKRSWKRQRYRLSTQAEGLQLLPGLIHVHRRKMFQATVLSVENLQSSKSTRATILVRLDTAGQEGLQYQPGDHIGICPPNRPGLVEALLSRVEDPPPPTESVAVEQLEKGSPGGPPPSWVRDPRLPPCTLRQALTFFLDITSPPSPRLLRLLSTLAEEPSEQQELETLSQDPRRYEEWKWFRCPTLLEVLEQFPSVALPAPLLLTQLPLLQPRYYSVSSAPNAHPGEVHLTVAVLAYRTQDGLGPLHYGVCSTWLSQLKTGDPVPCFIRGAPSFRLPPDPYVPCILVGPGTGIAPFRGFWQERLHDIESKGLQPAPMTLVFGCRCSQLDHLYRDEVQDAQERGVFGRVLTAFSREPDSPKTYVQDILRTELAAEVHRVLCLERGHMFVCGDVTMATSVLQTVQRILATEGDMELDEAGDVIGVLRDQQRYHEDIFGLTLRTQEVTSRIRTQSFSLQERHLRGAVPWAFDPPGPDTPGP", "assay": "Inhibition of bovine eNOS expressed in insect Sf9 cells assessed as residual activity at 100 uM by Griess assay relative to control", "conditions": "not given", "how_it_was_run": "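Bovine eNOS from Sf9 cells. Reaction: triethanolamine buffer pH 7.5, 0.5 mM Ca2+, 10 µg/ml CaM, 10 µM H4B, FAD, FMN, 0.5 mM NADPH, 1 mM L-arginine, with 100 µM compound, 20 min at 37 °C. After NADPH removal by LDH/pyruvate, nitrite measured by Griess at 543 nm. Expressed as % residual activity versus 1% DMSO control, 5 experiments.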", "units": {"Activity": "%"}, "values": [{"smiles": "COc1ccc(C(=O)C2CN=C3C=CC=CN3C2)cc1", "note": "(configuration not stated)", "Activity": 90}, {"smiles": "CC1=CC=CN2CC(C(=O)c3ccccc3)CN=C12", "note": "(configuration not stated)", "Activity": 92}, {"smiles": "CC1=CC=CC2=NCC(C(=O)c3ccccc3)CN12", "note": "(configuration not stated)", "Activity": 93}, {"smiles": "CC1=CC=CN2CC(C(=O)c3ccc(C)cc3)CN=C12", "note": "(configuration not stated)", "Activity": 93}, {"smiles": "COc1ccc(C(=O)C2CN=C3C=CC=CN3C2)cc1OC", "note": "(configuration not stated)", "Activity": 91}, {"smiles": "CCOc1ccc(C(=O)C2CN=C3C=C(C)C=CN3C2)cc1", "note": "(configuration not stated)", "Activity": 87}, {"smiles": "COc1cc(C(=O)C2CN=C3C=CC=CN3C2)cc(OC)c1OC", "note": "(configuration not stated)", "Activity": 86}]}, {"tested_on": "not listed separately", "assay": "Lipophilicity, log D at pH 7.4 by HPLC method", "conditions": "buffer", "values": [{"smiles": "COc1ccc(C(=O)C2CN=C3C=CC=CN3C2)cc1", "note": "(configuration not stated)", "logD": 1.5}, {"smiles": "CC1=CC=CC2=NCC(C(=O)c3ccccc3)CN12", "note": "(configuration not stated)", "logD": 1.5}, {"smiles": "CC1=CC=CN2CC(C(=O)c3ccc(C)cc3)CN=C12", "note": "(configuration not stated)", "logD": 1.6}, {"smiles": "COc1ccc(C(=O)C2CN=C3C=CC=CN3C2)cc1OC", "note": "(configuration not stated)", "logD": 1.4}, {"smiles": "COc1ccc2cc(C(=O)C3CN=C4C=C(C)C=C(C)N4C3)ccc2c1", "note": "(configuration not stated)", "logD": 1.9}, {"smiles": "COc1ccc2cc(C(=O)C3CN=C4C=CC=C(C)N4C3)ccc2c1", "note": "(configuration not stated)", "logD": 1.9}]}, {"target": "T3, Nitric oxide synthase, inducible (Mus musculus) (UniProt P29477)", "T3 sequence (whole entry)": "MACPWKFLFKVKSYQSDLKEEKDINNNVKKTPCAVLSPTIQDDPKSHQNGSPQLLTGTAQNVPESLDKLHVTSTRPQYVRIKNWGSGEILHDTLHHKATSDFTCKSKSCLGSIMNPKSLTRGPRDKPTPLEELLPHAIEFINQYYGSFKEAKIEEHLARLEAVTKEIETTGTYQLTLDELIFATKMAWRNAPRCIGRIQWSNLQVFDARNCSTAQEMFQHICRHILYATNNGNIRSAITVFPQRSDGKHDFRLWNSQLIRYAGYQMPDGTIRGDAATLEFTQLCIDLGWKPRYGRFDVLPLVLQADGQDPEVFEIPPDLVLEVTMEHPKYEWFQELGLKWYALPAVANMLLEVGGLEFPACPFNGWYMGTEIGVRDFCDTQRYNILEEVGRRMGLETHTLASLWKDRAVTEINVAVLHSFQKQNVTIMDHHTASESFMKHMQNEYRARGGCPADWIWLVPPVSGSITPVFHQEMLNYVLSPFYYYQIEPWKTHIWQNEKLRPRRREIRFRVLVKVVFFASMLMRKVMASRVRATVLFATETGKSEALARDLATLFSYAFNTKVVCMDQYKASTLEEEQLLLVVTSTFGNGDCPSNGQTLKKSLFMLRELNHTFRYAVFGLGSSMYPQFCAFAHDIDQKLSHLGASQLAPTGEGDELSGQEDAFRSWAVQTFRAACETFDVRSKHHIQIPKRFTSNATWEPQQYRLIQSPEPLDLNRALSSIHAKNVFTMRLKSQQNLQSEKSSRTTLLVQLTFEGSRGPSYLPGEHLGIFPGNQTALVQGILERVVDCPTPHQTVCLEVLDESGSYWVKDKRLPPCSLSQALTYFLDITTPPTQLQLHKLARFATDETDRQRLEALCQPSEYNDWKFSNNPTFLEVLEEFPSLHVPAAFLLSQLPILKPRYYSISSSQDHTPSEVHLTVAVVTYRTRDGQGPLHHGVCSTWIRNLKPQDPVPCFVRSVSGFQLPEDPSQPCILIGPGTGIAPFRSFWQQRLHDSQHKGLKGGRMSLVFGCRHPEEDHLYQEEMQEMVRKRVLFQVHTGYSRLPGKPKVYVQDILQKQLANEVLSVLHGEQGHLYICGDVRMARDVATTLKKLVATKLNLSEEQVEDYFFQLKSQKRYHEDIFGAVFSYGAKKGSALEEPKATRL", "assay": "Inhibition of mouse iNOS expressed in insect Sf9 cells assessed as residual activity at 100 uM by Griess assay relative to control", "conditions": "not given", "how_it_was_run": "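Murine iNOS produced in Sf9 insect cells. Buffer: 50 mM triethanolamine pH 7.5, 1 mM CHAPS, 10 mM 2-mercaptoethanol, 0.5 mM EDTA. Additions: 1 mM Mg2+, 5 µM FAD, 5 µM FMN, 0.5 mM NADPH, 10 µM H4B, 10 µg/ml CaM, 1 mM L-arginine. Compound at 100 µM final, 37 °C for 20 min. NADPH removed with LDH/pyruvate, then Griess read at 543 nm. Values are % of 1% DMSO control, 5 experiments.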", "units": {"Activity": "%"}, "values": [{"smiles": "COc1ccc(C(=O)C2CN=C3C=CC=CN3C2)cc1", "note": "(configuration not stated)", "Activity": 100}, {"smiles": "CC1=CC=CN2CC(C(=O)c3ccccc3)CN=C12", "note": "(configuration not stated)", "Activity": 103}, {"smiles": "CC1=CC=CC2=NCC(C(=O)c3ccccc3)CN12", "note": "(configuration not stated)", "Activity": 104}, {"smiles": "CC1=CC=CN2CC(C(=O)c3ccc(C)cc3)CN=C12", "note": "(configuration not stated)", "Activity": 100}, {"smiles": "COc1ccc(C(=O)C2CN=C3C=CC=CN3C2)cc1OC", "note": "(configuration not stated)", "Activity": 123}, {"smiles": "CCOc1ccc(C(=O)C2CN=C3C=C(C)C=CN3C2)cc1", "note": "(configuration not stated)", "Activity": 97}, {"smiles": "COc1cc(C(=O)C2CN=C3C=CC=CN3C2)cc(OC)c1OC", "note": "(configuration not stated)", "Activity": 105}]}]}
